Data taken from ChEMBL document CHEMBL4184265, “Discovery of novel potent HCV NS5B polymerase non-nucleoside inhibitors bearing a fused benzofuran scaffold” (Bioorg Med Chem Lett, 2018).

Assays:
[1] = Oral bioavailability in Sprague-Dawley rat at 5 mg/kg; format: ADME, organism-based; conditions: in vivo
Summary of the method: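 Sprague-Dawley rats (n=3) dosed po at 5 mg/kg as a solution in 10% NMP/10% solutol/40% PEG-400/40% saline. Iv arm given at 1 mg/kg in the same vehicle.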

[2] = AUC (infinity) in Sprague-Dawley rat at 1 mg/kg, iv; format: ADME, organism-based; set-up: dose 1 mg/kg, time infinity, route intravenous; conditions: in vivo
Summary of the method: (§1)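 Sprague-Dawley rats (n=3) dosed iv at 1 mg/kg as a solution in 10% NMP/10% solutol/40% PEG-400/40% saline.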

[3] = Half life in Sprague-Dawley rat at 1 mg/kg, iv; format: ADME, organism-based; conditions: in vivo; summary of the method: as §1
[4] = Cytotoxicity against human HuH7 cells after 24 hrs; format: cell-based, Huh-7
[5] = Metabolic stability in rat liver microsomes assessed as parent compound remaining after 60 mins; format: ADME, microsome; conditions: read-out: Stability
[6] = Metabolic stability in human liver microsomes assessed as parent compound remaining after 60 mins; format: ADME, microsome; conditions: read-out: Stability
[7] = Volume of distribution at steady state in Sprague-Dawley rat at 1 mg/kg, iv; format: ADME, organism-based; conditions: in vivo, read-out: Vdss; summary of the method: as §1
Rattus norvegicus = assay: Clearance in Sprague-Dawley rat at 1 mg/kg, iv; format: ADME, organism-based; conditions: in vivo; summary of the method: as §1
[8] = Intrinsic solubility of the compound; format: physicochemical

Row | SMILES | bioavailability [1] [%] | AUC(0-inf) [2] [ng·h/mL] | half-life [3] [min] | remaining at 1 h [5] [%] | remaining at 1 h [6] [%] | Vd [7] [L/kg] | clearance (Rattus norvegicus) [mL/min/kg] | solubility [8] | also measured
1 | CNC(=O)c1c(-c2ccc(F)cc2)oc2cc3c(cc12)[C@H](C)O[C@H](CO)CN3S(C)(=O)=O | 73 | 759 | 79.2 | 60 | 100 | 2.25 | 22 |  | CC50 at 24 h [4]: > 3 µM
2 | CNC(=O)c1c(-c2ccc(F)cc2)oc2cc3c(cc12)[C@H](C)n1nncc1CN3S(C)(=O)=O | 57 | 1300 | 146 |  |  | 1.41 | 12.8 |  | 
3 | CS(=O)(=O)N1CCCCc2cc3c(-c4ncc[nH]4)c(-c4ccc(F)cc4)oc3cc21 |  |  |  |  |  |  |  | Insoluble | 
4 | CNC(=O)c1c(-c2ccc(F)cc2)oc2cc3c(cc12)[C@H](C)OCCN3S(C)(=O)=O |  |  |  | 5 | 32.6 |  |  |  | 
5 | CNC(=O)c1c(-c2ccc(F)cc2)oc2cc3c(cc12)[C@H](C)NC(=O)CN3S(C)(=O)=O | 14 | 379 | 40.8 |  |  | 1.74 | 44.5 |  | 
6 | CNC(=O)c1c(-c2ccc(F)cc2)oc2cc3c(cc12)[C@H](C)O[C@H](CS(C)(=O)=O)CN3S(C)(=O)=O |  |  |  | 100 | 100 |  |  |  | CC50 at 24 h [4]: > 10 µM
7 | CNC(=O)c1c(-c2ccc(F)cc2)oc2cc3c(cc12)[C@H](C)CCCN3S(C)(=O)=O | 22 | 439 | 57.6 |  |  | 2.36 | 38.2 |  | 
8 | CNC(=O)c1c(-c2ccc(F)cc2)oc2cc3c(cc12)[C@@H](C)OCCN3S(C)(=O)=O | 16 | 234 | 20.4 |  |  | 1.79 | 78 |  | 
9 | CNC(=O)c1c(-c2ccc(F)cc2)oc2cc3c(cc12)C(C)NC(=O)CN3S(C)(=O)=O (racemic) |  |  |  |  |  |  |  | Insoluble | 
10 | CNC(=O)c1c(-c2ccc(F)cc2)oc2cc3c(cc12)C(C)OC(CO)CN3S(C)(=O)=O (racemic) |  |  |  | 68.9 | 85.9 |  |  |  | 
11 | CNC(=O)c1c(-c2ccc(F)cc2)oc2cc3c(cc12)C(C)N(C)C(=O)CN3S(C)(=O)=O (racemic) |  |  |  |  |  |  |  | Insoluble | 
12 | CNC(=O)c1c(-c2ccc(F)cc2)oc2cc3c(cc12)C(C)N(C)CCN3S(C)(=O)=O (racemic) |  |  |  |  |  |  |  | Soluble | 
13 | CNC(=O)c1c(-c2ccc(F)cc2)oc2cc3c(cc12)C(C)n1nnnc1CN3S(C)(=O)=O (racemic) |  |  |  |  |  |  |  | Insoluble | 
14 | CNC(=O)c1c(-c2ccc(F)cc2)oc2cc3c(cc12)C(C)OC(CS(C)(=O)=O)CN3S(C)(=O)=O (racemic) | 30 | 1060 | 217 | 99.7 | 100 | 1.51 | 16 |  | 
15 | CNC(=O)c1c(-c2ccc(F)cc2)oc2cc3c(cc12)C(C)CCCN3S(C)(=O)=O (racemic) |  |  |  | 0.8 | 0.8 |  |  |  | 
16 | CNC(=O)c1c(-c2ccc(F)cc2)oc2cc3c(cc12)C(C)NCCN3S(C)(=O)=O (racemic) |  |  |  |  |  |  |  | Soluble | 
17 | CNC(=O)c1c(-c2ccc(F)cc2)oc2cc3c(cc12)C(C)n1nncc1CN3S(C)(=O)=O (racemic) |  |  |  |  |  |  |  | Insoluble | 
18 | CNC(=O)c1c(-c2ccc(F)cc2)oc2cc3c(cc12)C(C)n1ccnc1CN3S(C)(=O)=O (racemic) |  |  |  |  |  |  |  | Insoluble | 
19 | CNC(=O)c1c(-c2ccc(F)cc2)oc2cc(N(CCO)S(C)(=O)=O)c(C3CC3)cc12 [NESBUVIR] | 73 | 1610 | 164 | 84 | 53.3 | 1.52 | 10.4 |  | 
